This is a sample that favours compounds with a hit; in the whole collection about 3% have one here.
iPSC survival up = enhancers of single-cell hiPSC survival, primary screen, ATPlite luminescence. 100% = ROCK inhibitor wells, 0% = DMSO. survival enhancement, % at 20 µM. actives 0.044% (n = 360,000). AID 602274, 2012; in the data active means survival enhancement above about 18%;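 further: cells exposed to compounds for 16 hours before the ATP read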
UBC13 inh = UBC13 polyubiquitin chain formation inhibitors, primary screen, biochemical, TR-FRET, uHTS; inhibition, % at 20 µM; actives 0.47% (n = 330,000); in the data active means inhibition above about 45%, passing the limit was not always enough
Target sequence (P61088 whole entry, looked up): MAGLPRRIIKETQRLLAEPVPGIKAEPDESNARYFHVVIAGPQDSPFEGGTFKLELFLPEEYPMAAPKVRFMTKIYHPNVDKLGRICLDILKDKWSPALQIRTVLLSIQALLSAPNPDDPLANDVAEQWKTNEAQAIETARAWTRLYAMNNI
MPTP block = mitochondrial permeability transition pore inhibitors, primary screen, biochemical, isolated mouse mitochondria, absorbance; actives 1.4% (n = 360,000); AID 602449, 2012; inhibition, % at 10 µM; Ca2+ swelling absorbance, 30 min;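 active means inhibition of 50% or more, scaled per plate between neutral and stimulator controls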;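 further: 0% = DMSO wells given calcium and 100% = 1 mM EGTA wells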
Apaf1 inhib = inhibitors of human Apaf-1 apoptosome, primary screen, biochemical, DEVD-Rh110 fluorescence, uHTS | reconstituted apoptosome caspase-3 activity | Apoptotic protease-activating factor 1 (Homo sapiens), O14727 | actives 0.71% (n = 330,000) | inhibition, % at 20 µM; active means inhibition of at least 40% at 20 µM;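 further: plate controls were DMSO wells for no effect and DEVD-CHO caspase inhibitor wells for full effect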
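System: reconstituted apoptosome with Apaf-1, cytochrome c, caspase-9, procaspase-3, dATP; Signal: Rh110 fluorescence intensity; Schedule: 30 min compound preincubation, 50 min activation, room temperature; Reagent: cytochrome c trigger plus (Z-DEVD)2-Rh110 caspase-3 substrate.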
Exocytosis inh = LAMP-1 surface exposure blockers, TALL-104 cells – cell-based, flow cytometry, MLPCN library, primary screen; inhibition, % at 10 µM; TALL-104 LAMP-1 surface exposure; cells stimulated with thapsigargin and PMA; AID 651702, 2012; actives 0.66% (n = 360,000);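 active means inhibition above about 55%, limit read from the data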
beta cell repl = inducers of MIN6 beta-cell proliferation, primary screen, ATP luminescence, uHTS. proliferation, % at 10 µM. MIN6 cells proliferation, ATPlite luminescence, 48 h; cells starved in 0.2% serum; 100% = growth in 10% serum. AID 2380, 2010. actives 0.29% (n = 330,000);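 active means compounds whose signal lies at least 3.5 SD above the mean of all wells on their plate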;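 further: 0% = DMSO-treated cells in low-serum medium and 100% = 10% serum control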
Apaf-1 inh conf = Apaf-1 inhibitors, single-dose retest, confirmation, biochemical, fluorescence, DEVD-Rh110, 20 µM | actives 25% (n = 1,800) | reconstituted apoptosome, caspase-3 DEVD-Rh110 fluorescence | inhibition, % at 20 µM | shares compounds with Apaf1 inhib;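 active means mean inhibition of at least 40% at 20 µM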;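 further: plate controls were DMSO wells for no effect and DEVD-CHO caspase inhibitor control wells for full effect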
Rh110 interf inh = Rh110 fluorescence interference by putative Apaf-1 inhibitors, confirmation, artefact control for Apaf-1 inhibitor project, biochemical, 20 µM. shares compounds with Apaf1 inhib. quenched caspase reaction. activation (fluorescence interference), % at 20 µM. 1,800 tested, under 10 active;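 active means signal rise of 40% or more at 20 µM, treated as a fluorescence artifact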
Fluor interf inh = fluorescence interference of Apaf-1 inhibitor hits, dose response, artefact control for Apaf-1 inhibitor project | IC50, µM | 460 tested, under 10 active | fluorescence interference counterscreen, Apaf-1 assay format | shares compounds with Apaf1 inhib; call rule not given here
* marks the source's active call; other numbers are inactive results; . = no result shown.

SMILES | iPSC survival up | UBC13 inh | MPTP block | Apaf1 inhib | Exocytosis inh | beta cell repl | Apaf-1 inh conf | Rh110 interf inh | others
CC1=NN(c2ccccc2)C(=O)/C1=C\c1cn(CCC#N)nc1-c1ccc(Cl)cc1 | -2 | -16 | 6 | 80* | 0 | -3 | 23 | 12
COc1ccc(NC(=O)c2ccc3c(c2)S(=O)(=O)N=C2CCCCCN23)cc1S(N)(=O)=O | 0 | . | -1 | . | 4 | . | . | .
CC(NCc1ccc(OCc2ccc(Cl)cc2)cc1)C(O)c1ccccc1 (configuration not stated) | -1 | 33 | 11 | 41* | 67* | -6 | 15 | 3
Cc1ccc(S(=O)(=O)NC2=C(N3CCN(c4ccccc4F)CC3)C(=O)c3ccccc3C2=O)cc1 | -2 | -107 | 5 | 76* | 24 | -5 | 20 | 2
O=C(COc1ccc2c3c(c(=O)oc2c1)CCC3)N1CCN(c2ccc(F)cc2)CC1 | 0 | -1 | 0 | 42* | -6 | -4 | 11 | 3
CCC1(c2ccccc2)C(=O)N(C(=O)OC(C)(C)C)N1C(=O)OC(C)(C)C (configuration not stated) | 1 | 10 | 0 | 5 | -1 | 2 | . | .
Cc1ccc(S(=O)(=O)N2CCC[C@H]2C(=O)NC2=NCCS2)cc1 | -2 | . | -1 | . | -5 | . | . | .
COc1ccc(N2CCN(Cc3nc4scc(-c5ccccc5)c4c(=O)[nH]3)CC2)cc1 | -3 | 4 | 6 | 44* | 4 | -2 | 0 | 6
Nc1ncnc2c1ncn2[C@@H]1O[C@H](C(=O)N[C@H]2c3ccccc3C[C@H]2O)[C@@H](O)[C@H]1O | -1 | . | -1 | . | 12 | . | . | .
COCc1ccc(CN2CCC(C(=O)Nc3cccc(-c4cccc(Cl)c4)c3)CC2)o1 | 0 | 29 | 15 | 49* | 41 | -7 | 17 | 8
OCCCCNc1cccc2ccccc12 | -2 | -98 | 1 | 81* | 11 | -4 | 18 | -2
COc1cc2c(cc1O)[C@@H]1Cc3cc(OC)c(OC)cc3C(C2)N1C | -1 | -4 | 0 | 2 | -3 | 1 | . | .
Cc1ccc(OCc2cc(C(=O)N3CCCC3)no2)cn1 | 0 | -7 | 1 | 16 | 4 | -3 | . | .
O=C(O)c1cccc(NC2=C(n3nnc4ccccc43)C(=O)c3ccccc3C2=O)c1 | 0 | -42 | 2 | 58* | 0 | -2 | 64* | 7 | Fluor interf inh=>100
O=c1oc(-c2ccccc2)c(-c2ccccc2)c2ccccc12 | 9 | . | 0 | . | -10 | . | . | .
COc1cc(/C=C2\C(=O)N(CCC#N)N=C2C)c(Br)cc1OC(C)C | -2 | -1 | 0 | 79* | 1 | -2 | 28 | 0
COc1cc(OC)c(NC(=S)Nc2cccc(C(C)=O)c2)cc1Cl | -1 | -2 | 4 | -3 | -5 | -1 | . | .
Fc1cccc(CCN2CCNC[C@H]2Cc2cccc3ccccc23)c1 | -3 | 39 | 1 | 43* | -2 | -8 | 8 | 2
COc1ccc(NC(=O)[C@@H](NC(=O)N2C[C@H]3C[C@@H](C2)c2cccc(=O)n2C3)C(C)C)cc1OC | 0 | -2 | -2 | 62* | -1 | -2 | 7 | 1
